Data published in ChEMBL document CHEMBL3797090, “One-pot synthesis of 1,4-dihydroxy-2-((E)-1-hydroxy-4-phenylbut-3-enyl)anthracene-9,10-diones as novel shikonin analogs and evaluation of their antiproliferative activities” (Bioorg Med Chem Lett, 2016).

Key:
[1] = system: MDA-MB-231; experiment: Cytotoxicity against human MDA-MB-231 cells assessed as reduction in cell growth after 72 hrs by cell titer glo assay; type: functional, cell-based; conditions: MDA-MB-231, 72 h
How it was run: (§1)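 IC50, the concentration giving 50% inhibition of cell growth, was read from plots of inhibition against concentration. Values were calculated from three independent experiments.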

[2] = system: MCF7; experiment: Cytotoxicity against human MCF7 cells assessed as cell viability at 33.3 uM after 72 hrs by cell titer glo assay; type: functional; conditions: MCF7, 72 h, read-out: Activity
How it was run: (§2)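 The highest concentration tested was 33.3 μM, in a series running down to 0.0152 μM. Results came from three independent experiments.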

[3] = Cytotoxicity against human MCF10 cells assessed as cell viability at 33.3 uM after 72 hrs by cell titer glo assay; type: cell-based; conditions: read-out: Activity; how it was run: as §2
[4] = system: HeLa; experiment: Cytotoxicity against human HeLa cells assessed as reduction in cell growth after 72 hrs by cell titer glo assay; type: functional, cell-based
[5] = Cytotoxicity against human MIAPaCa2 cells assessed as reduction in cell growth after 72 hrs by cell titer glo assay; type: functional, cell-based; conditions: MIA PaCa-2, 72 h
[6] = Cytotoxicity against human MIAPaCa2 cells assessed as cell viability at 33.3 uM after 72 hrs by cell titer glo assay; type: functional; conditions: MIA PaCa-2, 72 h, read-out: Activity; how it was run: as §2
[7] = system: MDA-MB-231; experiment: Cytotoxicity against human MDA-MB-231 cells assessed as cell viability at 33.3 uM after 72 hrs by cell titer glo assay; type: functional; conditions: MDA-MB-231, 72 h, read-out: Activity; how it was run: as §2
[8] = system: MCF10; experiment: Cytotoxicity against human MCF10 cells assessed as reduction in cell growth after 72 hrs by cell titer glo assay; type: cell-based; conditions: MCF10, 72 h
How it was run: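 Non-tumour mammary epithelial cells exposed to an 8-point series (33.3, 11.1, 3.7, 1.23, 0.41, 0.137, 0.0457, 0.0152 μM). IC50 is the concentration giving 50% growth inhibition, read from the plot of inhibition against concentration and calculated from three independent experiments.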

[9] = system: MCF7; experiment: Cytotoxicity against human MCF7 cells assessed as reduction in cell growth after 72 hrs by cell titer glo assay; type: functional, cell-based; conditions: MCF7, 72 h; how it was run: as §1
[10] = system: HeLa; experiment: Cytotoxicity against human HeLa cells assessed as cell viability at 33.3 uM after 72 hrs by cell titer glo assay; type: functional; conditions: read-out: Activity; how it was run: as §2

| Structure (SMILES) | IC50 [1] | viability at 33.3 µM [2] | viability at 72 h, 33.3 µM [3] | IC50 [4] | IC50 [5] | viability at 33.3 µM [6] | viability at 33.3 µM [7] | IC50 [8] | IC50 [9] | viability at 33.3 µM [10] |
| --- | --- | --- | --- | --- | --- | --- | --- | --- | --- | --- |
| O=C1c2ccccc2C(=O)c2c(O)c(C(O)C/C=C/c3ccccc3F)cc(O)c21 (stereo unspecified) | 29.2 µM | > 50% | > 50% | 28.7 µM | 27.3 µM |  |  |  |  |  |
| COc1ccccc1/C=C/CC(O)c1cc(O)c2c(c1O)C(=O)c1ccccc1C2=O (stereo unspecified) |  | > 50% | > 50% | 29 µM |  | > 50% | > 50% |  |  |  |
| CC(C)=CC[C@@H](O)C1=CC(=O)c2c(O)ccc(O)c2C1=O [SHIKONIN] | 3.94 µM |  |  | 6.42 µM | 0.04 µM |  |  | 4.56 µM | 5.49 µM |  |
| Cc1ccc(/C=C/CC(O)c2cc(O)c3c(c2O)C(=O)c2ccccc2C3=O)cc1 (stereo unspecified) |  | > 50% | > 50% | 29 µM |  | > 50% | > 50% |  |  |  |
| O=C1c2ccccc2C(=O)c2c(O)c(C(O)C/C=C/c3cccc(F)c3)cc(O)c21 (stereo unspecified) | 26.5 µM |  | > 50% | 25.2 µM | 26.3 µM |  |  |  | 32.1 µM |  |
| COc1cccc2c1C(=O)c1c(O)c3c(c(O)c1C2=O)C[C@@](O)(C(=O)CO)C[C@@H]3O[C@H]1C[C@H](N)[C@H](O)[C@H](C)O1 [DOXORUBICIN] | 0.16 µM |  |  |  |  |  |  | 0.16 µM |  |  |
| COc1cccc(/C=C/CC(O)c2cc(O)c3c(c2O)C(=O)c2ccccc2C3=O)c1 (stereo unspecified) |  | > 50% | > 50% | 28 µM | 27.1 µM |  | > 50% |  |  |  |
| O=C1c2ccccc2C(=O)c2c(O)c(C(O)C/C=C/c3ccc(Cl)cc3)cc(O)c21 (stereo unspecified) | 28.5 µM |  | > 50% | 27.4 µM | 27.4 µM |  |  |  | 32.3 µM |  |
| COc1ccc(/C=C/CC(O)c2cc(O)c3c(c2O)C(=O)c2ccccc2C3=O)cc1 (stereo unspecified) | 26.9 µM |  | > 50% | 24.1 µM | 26.3 µM |  |  |  | 32.8 µM |  |
| O=C1c2ccccc2C(=O)c2c(O)c(C(O)C/C=C/c3ccccc3)cc(O)c21 (stereo unspecified) |  | > 50% | > 50% | 18.6 µM |  | > 50% | > 50% |  |  |  |
| O=C1c2ccccc2C(=O)c2c(O)c(C(O)C/C=C/c3ccc(Br)cc3)cc(O)c21 (stereo unspecified) |  | > 50% | > 50% |  |  | > 50% | > 50% |  |  | > 50% |
| O=C1C2=C(C(=O)c3ccccc31)C(O)C1=C(O)CC(c3ccccc3)C1=C2O (stereo unspecified) | 28.8 µM | > 50% | > 50% | 29.2 µM | 27.7 µM |  |  |  |  |  |
| O=C1c2ccccc2C(=O)c2c(O)c(C(O)C/C=C/c3ccc(F)cc3)cc(O)c21 (stereo unspecified) | 28 µM |  | > 50% | 32.9 µM | 23.2 µM |  |  |  | 28.5 µM |  |
| O=C1c2ccccc2C(=O)c2c(O)c(C(O)C/C=C/c3ccccc3Br)cc(O)c21 (stereo unspecified) | 30.7 µM |  | > 50% | 25.6 µM | 27.1 µM |  |  |  | 31.1 µM |  |
| O=C1c2ccccc2C(=O)c2c(O)c(C(O)C/C=C/c3ccccc3Cl)cc(O)c21 (stereo unspecified) |  |  | > 50% | 27.2 µM |  | > 50% |  |  | 31.5 µM |  |
| O=C1c2ccccc2C(=O)c2c(O)c(C(O)C/C=C/c3cccc(Br)c3)cc(O)c21 (stereo unspecified) |  |  | > 50% | 29.1 µM | 27.6 µM |  | > 50% |  | 31.7 µM |  |
| Cc1ccccc1/C=C/CC(O)c1cc(O)c2c(c1O)C(=O)c1ccccc1C2=O (stereo unspecified) |  |  | > 50% | 28.3 µM | 26.1 µM |  | > 50% |  | 32.8 µM |  |
| O=C1c2ccccc2C(=O)c2c(O)c(C(O)C/C=C/c3cccc(Cl)c3)cc(O)c21 (stereo unspecified) | 31.2 µM |  | > 50% | 25.8 µM | 26.4 µM |  |  |  | 32.2 µM |  |
| Cc1cccc(/C=C/CC(O)c2cc(O)c3c(c2O)C(=O)c2ccccc2C3=O)c1 (stereo unspecified) |  |  | > 50% | 27.2 µM | 28.5 µM |  | > 50% |  | 32.8 µM |  |
